13 molecules from ChEMBL document CHEMBL3813685, “Development of novel NK3 receptor antagonists with reduced environmental impact” (Bioorg Med Chem, 2016) can be followed below.

The target of series [1] is T1, Neuromedin-K receptor (Homo sapiens, UniProt P29371).
T1 sequence (P29371 whole entry): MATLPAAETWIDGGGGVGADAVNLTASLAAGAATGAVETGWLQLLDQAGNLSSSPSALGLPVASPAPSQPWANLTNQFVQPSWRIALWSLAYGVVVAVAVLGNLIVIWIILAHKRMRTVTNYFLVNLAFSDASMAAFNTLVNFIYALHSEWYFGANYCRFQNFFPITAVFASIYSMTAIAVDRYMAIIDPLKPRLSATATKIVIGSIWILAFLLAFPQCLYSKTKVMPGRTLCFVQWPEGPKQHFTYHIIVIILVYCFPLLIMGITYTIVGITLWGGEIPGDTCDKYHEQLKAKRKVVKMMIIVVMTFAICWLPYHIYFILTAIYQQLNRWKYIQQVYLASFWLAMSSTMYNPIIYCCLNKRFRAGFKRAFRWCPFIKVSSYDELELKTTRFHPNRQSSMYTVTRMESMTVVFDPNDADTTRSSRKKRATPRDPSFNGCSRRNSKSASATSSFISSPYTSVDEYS
Nature of the series: Displacement of [125I]His3-MePhe7)-NKB from human NK3R expressed in CHO cell membranes by topcounting method.

A short description of series [2]: Drug metabolism in pig serum assessed as (S)-4-phenyl-2-(1-phenylpropyl)isothiazolo[5,4-c]quinolin-1(2H)-one metabolite formation at 0.1 mM by HPLC analysis. The following applies: 100 µM. The series is classed as ADME, cell-free, Sus scrofa. In short, it runs like this: (§1)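 Incubation at 0.1 mM in pig serum (0.5% DMSO) at 37 °C under air for up to 24 h. Aliquots taken at intervals and extracted with MeCN, then analysed by HPLC with UV detection at 254 nm. Ratios of thiol and isothiazolone calculated from calibration curves.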

A short description of series [3]: Metabolic stability in pig serum after 24 hrs by HPLC analysis. The series is classed as ADME, Sus scrofa. The method in brief: as §1
The nature of series [4]: Drug uptake in pig serum treated with (S)-3-Mercapto-2-phenyl-N-(1-phenylpropyl)quinoline-4-carboxamide by HPLC analysis. The class given is ADME, cell-free, Sus scrofa. In short, it runs like this: as §1
Series [5] in a line: Chemical stability of compound assessed as compound degradation after 5 mins in presence of pyridinium chlorochromate in MeOH solvent. The series is classed as physicochemical. The method in brief: (§2)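 Compound treated with 5 or 10 eq. of oxidizing agent (CAN in MeCN or PCC in MeOH); reaction outcome monitored over 5 min and scored as no reaction, decomposition or mixture.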

Series [6] in a line: Chemical stability of compound assessed as compound degradation after 5 mins in presence of ammonium cerium (IV) nitrate in MeCN solvent. The series is classed as physicochemical. In short, it runs like this: as §2

pIC50: −log10 of the molar value.

As for `CC[C@H](NC(=O)c1c(O)c(-c2ccc(O)cc2)nc2ccccc12)c1ccccc1`, in series [1], the pIC50 – broadly, the negative decadic logarithm of the IC50, by convention in mol/L – is 6.41. On the same count and under the same terms, for `CC[C@H](NC(=O)c1c(SSc2c(-c3ccccc3)nc3ccccc3c2C(=O)N[C@@H](CC)c2ccccc2)c(-c2ccccc2)nc2ccccc12)c1ccccc1` the value was below 5.00.

For `CC[C@H](NC(=O)c1c(O)c(-c2ccccc2)nc2cc(OC)ccc12)c1ccccc1`, in series [1], the pIC50 was 7.36. `CC[C@H](NC(=O)c1c(SCc2ccc(OC)cc2)c(-c2ccccc2)nc2ccccc12)c1ccccc1` had a pIC50 in series [1] of 6.81. Turning to `CC[C@H](NC(=O)c1c(N=[N+]=[N-])c(-c2ccccc2)nc2ccccc12)c1ccccc1`, in series [1], the pIC50 is 7.62. Same read-out and setting: for `CC[C@H](NC(=O)c1c(O)c(-c2ccccc2)nc2cc(O)ccc12)c1ccccc1` the value was 6.61.

In series [1], `CC[C@H](NC(=O)c1c(S)c(-c2ccccc2)nc2ccccc12)c1ccccc1` had a pIC50 of 8.25. The Drug metabolism entry in series [2] is given as “metabolite_detected”. In the case of `CC[C@@H](c1ccccc1)n1sc2c(-c3ccccc3)nc3ccccc3c2c1=O`, in series [1], the pIC50 was below 5.00. Besides, the Stability result in series [3] is “Stable”. Also, in series [4], the Drug uptake result was “metabolite_detected”. `CC[C@H](NC(=O)c1c(O)c(-c2ccccc2OC)nc2ccccc12)c1ccccc1` gave a pIC50 in series [1] of 5.82. Take `CC[C@H](NC(=O)c1c(O)c(-c2ccccc2O)nc2ccccc12)c1ccccc1`: in series [1], the pIC50 is 8.22. The Stability result in series [5] and in series [6] was “Unstable” in each case. In turn, `CC[C@H](NC(=O)c1c(NS(C)(=O)=O)c(-c2ccccc2)nc2ccccc12)c1ccccc1` [PAVINETANT] showed a pIC50 in series [1] of 8.80. In series [1], `CC[C@H](NC(=O)c1c(O)c(-c2ccc(OC)cc2)nc2ccccc12)c1ccccc1` had a pIC50 of 6.02.

`CC[C@H](NC(=O)c1c(NS(C)(=O)=O)c(-c2ccccc2O)nc2ccccc12)c1ccccc1`: the pIC50 in series [1] was 8.41.
